# High-throughput results as filed in PubChem.
# Rows were chosen to be rich in hits. Some 2.2% of all compounds tested hit in one or more screens of this group.
# PfG6PD inh – PfG6PD enzyme inhibitors, primary screen, biochemical, fluorescence intensity, uHTS | glucose-6-phosphate dehydrogenase-6-phosphogluconolactonase (Plasmodium falciparum 3D7) | PfGluPho enzyme, NADPH resazurin-diaphorase fluorescence | inhibition, % at 20 µM | 350,000 compounds, 0.78% hits | AID 504690, 2011;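 active means inhibition reaching at least a set limit at 20 µM in the primary screen, cut at about 59% in these data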;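 further: 0% = DMSO wells with substrate and 100% = DMSO wells lacking glucose-6-phosphate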
# HKDC1 inh – HKDC1 hexokinase inhibitors, primary screen, biochemical, fluorescence, uHTS; Q2TB90; recombinant HKDC1, G6PDH/diaphorase resazurin coupled fluorescence; inhibition, % at 20 µM; 340,000 compounds, 0.16% hits;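 active means inhibition above about 35% when tested at 20 µM, limit read from the data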;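 further: plate controls were DMSO wells with enzyme for no effect and DMSO wells lacking enzyme for full effect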
#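 Assay system – recombinant HKDC1 (HK5) hexokinase enzyme, produced in-house · Input – HKDC1 at 5 µg/mL · Reagent – glucose plus 1 mM ATP as hexokinase substrates · Timing – 90 min reaction incubation at room temperature, dark · Measured by – G6PDH/diaphorase-coupled fluorescence, 1 mM NADP, 100 µM resazurin, 525/613 nm · Benchmarks – DMSO-enzyme wells negative, buffer-substituted wells positive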
# Exocytosis inh – LAMP-1 surface exposure blockers, TALL-104 cells – cell-based, flow cytometry, MLPCN library, primary screen; TALL-104 LAMP-1 surface exposure; cells stimulated with thapsigargin and PMA; inhibition, % at 10 µM; 360,000 compounds, 0.66% hits; AID 651702, 2012;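 active means inhibition above about 55%, limit read from the data; inconclusive means no clear call, values can overlap the other calls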
# ABHD5-PLIN5 inh – ABHD5-PLIN5 interaction inhibitors, primary screen, cell lysate, split luciferase complementation, luminescence; Split G. princeps luciferase complementation, 4 h; inhibition, % at 4 µM; 360,000 compounds, 0.78% hits; AID 602281, 2012;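 active means inhibition above the mean inhibition across every tested compound plus 3 SD, cut at about 22% in these data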;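 further: 0% = DMSO only wells and the 100% control is not disclosed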
# Target sequence (Q00G26 whole entry, looked up): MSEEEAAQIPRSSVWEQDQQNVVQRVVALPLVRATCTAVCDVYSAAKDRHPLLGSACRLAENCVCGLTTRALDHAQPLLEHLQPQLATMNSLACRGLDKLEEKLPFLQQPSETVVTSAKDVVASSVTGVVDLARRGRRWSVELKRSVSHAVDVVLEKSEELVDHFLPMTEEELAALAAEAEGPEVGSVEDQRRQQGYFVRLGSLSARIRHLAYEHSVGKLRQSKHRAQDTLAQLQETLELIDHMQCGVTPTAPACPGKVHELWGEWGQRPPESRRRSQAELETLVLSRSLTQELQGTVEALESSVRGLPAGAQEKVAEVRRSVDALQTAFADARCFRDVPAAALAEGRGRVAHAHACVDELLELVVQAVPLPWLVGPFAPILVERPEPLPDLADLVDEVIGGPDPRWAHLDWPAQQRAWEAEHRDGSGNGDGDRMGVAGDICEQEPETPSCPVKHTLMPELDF
# Target sequence (Q8WTS1 whole entry, looked up): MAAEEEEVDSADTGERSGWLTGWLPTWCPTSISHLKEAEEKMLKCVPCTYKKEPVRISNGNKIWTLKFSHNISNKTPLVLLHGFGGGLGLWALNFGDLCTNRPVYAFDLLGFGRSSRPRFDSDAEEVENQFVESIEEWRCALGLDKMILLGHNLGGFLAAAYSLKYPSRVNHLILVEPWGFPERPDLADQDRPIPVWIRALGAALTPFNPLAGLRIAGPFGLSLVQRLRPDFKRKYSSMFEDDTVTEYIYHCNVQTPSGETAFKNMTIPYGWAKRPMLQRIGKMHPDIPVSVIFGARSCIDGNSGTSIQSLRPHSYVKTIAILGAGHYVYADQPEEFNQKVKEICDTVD
# PfGluPho conf – PfG6PD inhibitors, hit retest, confirmation, biochemical, fluorescence intensity, single concentration; shares compounds with PfG6PD inh; recombinant PfGluPho, NADPH-diaphorase-resazurin fluorescence; inhibition, % at 20 µM; 2,400 compounds, 34% hits; AID 504753, 2011;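 active means inhibition of at least 50% at 20 µM in any single replicate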;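 further: 0% = DMSO with substrate and 100% = DMSO lacking glucose-6-phosphate substrate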
# Diaphorase 10uM – diaphorase inhibitors and chemical oxidizers, confirmation, counter-screen for P. falciparum G6PD inhibitor project, biochemical, fluorescence intensity, 10 µM NADPH | inhibition, % at 20 µM | diaphorase-coupled resazurin reduction, NADPH 10 uM | 820 compounds, 39% hits | AID 504862, 2011 | shares compounds with PfG6PD inh;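 active means average inhibition reaching 50% or more with the compound at 20 µM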;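 further: resorufin red fluorescence formed as diaphorase reduces resazurin using NADPH; 0% = DMSO with enzyme and 100% = DMSO without enzyme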
# Diaphorase 30uM – diaphorase inhibitors and chemical oxidizers, confirmation, counter-screen for P. falciparum G6PD inhibitor project, biochemical, fluorescence intensity, 30 µM NADPH; shares compounds with PfG6PD inh; Diaphorase/resazurin coupled assay, resorufin fluorescence; inhibition, % at 20 µM; 820 compounds, 29% hits;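 active means inhibition averaging 50% or more, tested at 20 µM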;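 further: 0% = DMSO with enzyme and 100% = DMSO wells lacking diaphorase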
# The depositor's hits bear a star; ? = inconclusive; · = no result shown.
SMILES,PfG6PD inh,HKDC1 inh,Exocytosis inh,ABHD5-PLIN5 inh,PfGluPho conf,others
Cc1ccc(S(=O)(=O)NCc2cn3ccccc3n2)c(C)c1,-6,-2,-6,-8,·,
CCOC(=O)c1ccc(S(=O)(=O)Nc2cc(C(=O)O)ccc2Cl)cc1,48,9,-2,-1,29,
O=C(NNC(=S)Nc1ccc(C(=O)O)c(O)c1)c1ccncc1,0,-3,18,-5,·,
COc1ccc(Cl)cc1NC(=O)CN(C(=O)c1ccco1)C1CCCCC1,63*,-1,-3,-1,31,
Cc1ccc(-c2csc(=S)[nH]2)cc1,24,-4,4,-15,·,
OC[C@H]1O[C@H](OC[C@H]2OC(O)[C@H](O)[C@@H](O)[C@@H]2O)[C@H](O)[C@@H](O)[C@@H]1O (some centres not stated),6,-4,1,4,·,
COc1ccc(O)c(C(=O)C2c3ccccc3C(=O)N2c2ccc(C)cc2)c1 (configuration not stated),66*,3,0,-7,-6,
CC(N=C1NS(=O)(=O)c2ccccc21)C(=O)N1CCc2ccccc2C1 (configuration not stated),-10,-2,-1,3,·,
COCCn1c(C(C)C)nc2ccccc21,0,-3,-16,4,·,
COc1ccc(-c2cn3c(C)c(C(=O)Nc4ccncc4)sc3n2)cc1,65*,-3,35,-1,19,
CCN(CC)CCNC(=O)CCCCn1c(=S)[nH]c2c([nH]c3ccc(OC)cc32)c1=O,64*,-1,0,-3,47*,Diaphorase 10uM=-3;Diaphorase 30uM=-8
O=C(/C=C/c1cccs1)N1CCN(c2ccc(O)cc2)CC1,64*,-2,0,-4,36,
O=C(Nc1ccc(Cl)cc1)c1ccc(-n2cncn2)c([N+](=O)[O-])c1,84*,2,1,2,35,
CCCCCCn1cc(CN2CC(N3CCN(Cc4ccccc4F)CC3)CS2(=O)=O)nn1 (configuration not stated),·,·,2,-2,·,
COc1ccc(CCN2C(=O)CSC2c2ccc(F)cc2)cc1 (configuration not stated),18,0,40,-6,·,
Cc1cc(-c2nnc3n2N=C(c2ccc(F)cc2)CS3)n[nH]1,5,1,7,0,·,
CCn1c(NC(=O)c2ccc(C)cc2)c2ccccc2nc1=O,72*,-3,0,-6,36,
CCCOc1ccc2oc(=O)c3c(c2c1)CCCN3C(=O)CN(C)Cc1ccccc1,78*,2,0,-2,39,
COc1ccc(F)cc1S(=O)(=O)Nc1ccc(C)cc1,63*,-6,1,3,37,
O=C(Nc1ccc2nc(-c3ccccc3)[nH]c2c1)c1cccs1,76*,-3,6,1,8,
COc1ccc(Cl)cc1C=CC=Nc1ccccc1O,76*,22,0,-4,19,
CCOC(=O)C(Cc1cc(N)c(Oc2ccc(OC)cc2)c(N)c1)NC(C)=O (configuration not stated),8,13,1,-9,·,
CC1(C)CC(=O)C=C(NCC(O)c2ccccc2)C1 (configuration not stated),-4,-7,-2,-2,·,
COc1cccc(C2=Nc3cccc4cccc(c34)N2)c1,73*,18,4,12,38,
O=C(CSc1nnc2c(n1)[nH]c1ccccc12)Nc1ccc(N2CCOCC2)cc1,56,10,0,-1,·,
SMILES,PfG6PD inh,HKDC1 inh,Exocytosis inh,ABHD5-PLIN5 inh,PfGluPho conf,others
CCC(=O)OCCNc1cc(Sc2nc3ccccc3s2)c2nonc2c1[N+](=O)[O-],79*,14,103*,21,64*,Diaphorase 10uM=-5;Diaphorase 30uM=-6
NC(=O)c1ccc(-n2nnnc2SCC(=O)Nc2ccccc2F)cc1,-4,-6,-5,-3,·,
O=C(Nc1nnc(C2CC2)s1)c1ccc(Cl)nc1,80*,3,-2,-3,58*,Diaphorase 10uM=64*;Diaphorase 30uM=50
OCC1(Cc2cccc(C(F)(F)F)c2)CCN(Cc2cc3ccccc3o2)CC1,6,4,8,15,·,
COC(=O)c1sc(NC(=S)NNC(=O)c2c(Br)c(C)nn2C)c(C(=O)OC)c1C,61*,-5,28,8,38,
O=C(N/N=C/c1cccc(Br)c1)C1CC(=O)N(c2ccccc2)C1 (configuration not stated),73*,1,-7,4,45,
COc1ccc(-c2nc(S(=O)(=O)c3ccccc3)c(N3CCOCC3)o2)cc1,-1,1,-1,9,·,
CCOc1ccccc1C(=O)N/N=C/c1coc2ccc(Cl)cc2c1=O,-4,10,2,2,·,
Clc1ccc2nc(-c3ccc4c(c3)OCO4)cn2c1,73*,-5,-1,-2,50*,Diaphorase 10uM=17;Diaphorase 30uM=19
Cn1nc(C(=O)NCc2cccs2)c2ccccc2c1=O,-2,4,0,-1,·,
Clc1ccc2ncc(-c3nnnn3-c3ccccc3)c(-c3ccccc3)c2c1,26,4,23,5,·,
Cc1cccc(C(=O)Nc2nnc(S(=O)(=O)N3CCOCC3)s2)c1,68*,-3,5,3,61*,Diaphorase 10uM=48;Diaphorase 30uM=41
Cc1ccc(NC(=O)c2cc([N+](=O)[O-])ccc2N2CCOCC2)cc1S(=O)(=O)N(C)C,78*,3,-2,3,35,
CN(C)c1ccc(NC(=S)c2ccc3ccccc3n2)cc1,67*,-17,-2,0,37,
Cc1cc(C=C2C(=O)c3ccccc3C2=O)c(C)n1-c1ccc(C(=O)O)cc1,100*,4,4,-8,73*,Diaphorase 10uM=54*;Diaphorase 30uM=61*
COC(=O)[C@H](CC(C)C)N1Cc2cc(OC)cc(OC)c2-c2ccccc2S1(=O)=O,65*,2,-1,7,12,
CC(=O)N1CCOc2ccc(S(=O)(=O)NCC3CCC(C(=O)Nc4ncccc4C)CC3)cc21 (configuration not stated),11,-9,-3,2,·,
Cc1cc2cc(C)c3nnc(SCC(=O)NCc4ccc5c(c4)OCO5)n3c2cc1C,-3,31,-1,3,·,
CCOc1cc(C2CC(=O)N3CN(C4CCCCC4)CSC3=C2C#N)ccc1O (configuration not stated),76*,17,-2,-15,44,
